The nature of assay [1]: Inhibition of West Nile virus NS2B-NS3 protease expressed in Escherichia coli BL21 lambda (DE3) using Abz-GLKRGG-3-(NO2)Y compound preincubated for 15 mins before substrate addition measured up to 15 mins by spectrofluorimetry.
Assay [2] concerns the target T1, Prothrombin (Homo sapiens, UniProt P00734). As to the kind of experiment: Inhibition of human thrombin using Boc-VPR-AMC as substrate compound preincubated for 15 mins before substrate addition measured up to 10 mins by spectrofluorimetry.
The nature of assay [3]: Inhibition of Dengue virus NS2B-NS3 protease expressed in Escherichia coli BL21 lambda (DE3) using Abz-NleKRRS-3-(NO2)Y as substrate compound preincubated for 15 mins before substrate addition measured up to 15 mins by spectrofluorimetry.
For assay [4], the target named is T1, Prothrombin. As to the kind of experiment: Inhibition of human thrombin using Boc-VPR-AMC as substrate at 25 uM preincubated for 15 mins before substrate addition measured up to 10 mins by spectrofluorimetry.
Another assay has as its system West Nile virus. As to the kind of experiment: Inhibition of West Nile virus NS2B-NS3 protease expressed in Escherichia coli BL21 lambda (DE3) using Abz-GLKRGG-3-(NO2)Y as substrate at 50 uM preincubated for 15 mins before substrate addition measured up to 15 mins by spectrofluorimetry. The method in brief: (§1)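 Single-concentration screen against His-tagged NS2B-NS3 protease (Ni²⁺-affinity purified from E. coli). Enzyme was 100 nM for Dengue or 150 nM for West Nile. Inhibitor at 50 µM was preincubated 15 min with enzyme, then internally quenched FRET substrate (final 50 µM) was added. Read at ex 320/em 405 nm for 15 min. Rate taken as RFU/s; % inhibition is the mean of triplicates.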

Assay [5] relates to Dengue virus. As to the kind of experiment: Inhibition of Dengue virus NS2B-NS3 protease expressed in Escherichia coli BL21 lambda (DE3) using Abz-NleKRRS-3-(NO2)Y as substrate at 50 uM preincubated for 15 mins before substrate addition measured up to 15 mins by spectrofluorimetry. The gist of the method: as §1
The test system of assay [6] is Dengue virus. As to the kind of experiment: Binding affinity to Dengue virus NS2B-NS3 protease catalytic center assessed as quenching of Trp50 intrinsic fluorescence.
The test system of assay [7] is Dengue virus. As to the kind of experiment: Binding affinity to Dengue virus NS2B-NS3 protease catalytic center assessed as quenching of Trp50 intrinsic fluorescence in presence of aprotinin.
The nature of assay [8]: Selectivity ratio of Ki for human thrombin to Ki for West Nile virus NS2B-NS3 protease.
Assay [9] can be described thus: Selectivity ratio of Ki for human thrombin to Ki for Dengue virus NS2B-NS3 protease.

As a reminder, the Ki is the dissociation constant of the complex between target and ligand, obtained from inhibition or displacement. Read a low Ki as a stronger hold on the target. By inhibition is commonly meant the relative decrease from the control value, in per cent.

The structures appear in SMILES notation. Active and inactive are the calls of the source. The rule behind the calls is not given here.

For `N#C/C(=C\c1ccc(N2CCOCC2)o1)C(=O)NC1CC1`, the Ki is more than 200 µM in assay [1], 23.4 µM on Prothrombin [2] and 184 µM in assay [3]. Also, the inhibition against Prothrombin [4] worked out at 47%; in the assay on West Nile virus it was 24%; in the assay with Dengue virus [5], 10.5%.
In the case of `CC(C)c1ccc(/C=C(\C#N)C(=O)NCC2CCCO2)cc1` (stereo unspecified), the Ki was 101 µM in [1], 165 µM on Prothrombin [2] and 98.1 µM in assay [3]. Besides, the outcome in the assay with Dengue virus [6] was Active. Also, in the assay with Dengue virus [7], the outcome was inactive. Further, the inhibition at Prothrombin [4] was found to be 14.4%; in the assay with West Nile virus, 46.3%; in the assay with Dengue virus [5], 28.2%.
`N#C/C(=C\c1ccc(O)cc1)C(N)=O`: the Ki in assay [1] came to 44.6 µM; at Prothrombin [2] it was 102 µM; in assay [3], 35.7 µM. Also, the results for the Ratio Ki in assay [8] and in [9] were 2.3 and 2.8, respectively. Moreover, the results for the inhibition against Prothrombin [4], in the assay with West Nile virus and in the assay with Dengue virus [5] were 24.4%, 55% and 51.7%, respectively.
Take `CN(C)c1ccc(/C=C(\C#N)C(=O)NCc2ccccn2)cc1`: the inhibition entry on Prothrombin [4] was “inactive”. Also, the inhibition in the assay with West Nile virus was found to be 21.3%; with Dengue virus [5] it was 25.3%.
In the same order, the values of `COc1cc(/C=C(\C#N)C(N)=O)cc(I)c1O` are 23%, 43.8% and 30.5%.
For `COc1cc(/C=C(\C#N)C(N)=O)cc(OC)c1OC`, the inhibition at Prothrombin [4] is 17.8%; in the assay with West Nile virus it was 19.3%; in the assay with Dengue virus [5], 15.6%.
In the same order, the values of `N#C/C(=C\c1ccncc1)C(N)=O` are “inactive”, “inactive” and “inactive”.
The corresponding values for `CN(C)c1ccc(/C=C(\C#N)C(N)=O)cc1` are 21.6%, 46% and 35.1%.
The corresponding values for `N#CC(Cc1ccc(N2CCOCC2)cc1)C(N)=O` (stereo unspecified) are “inactive”, 7.9% and “inactive”.
As to `N#C/C(=C\c1cccc(C(=O)O)c1)C(=O)NC1CC1`, the inhibition against Prothrombin [4] worked out at 11.9%; in the assay on West Nile virus, 20.1%; in the assay on Dengue virus [5] it was 20.2%.
In the same order, the values of `N#C/C(=C\c1cccc(N2CCOCC2)c1)C(=O)NC1CC1` are 9.7%, 20.5% and 18.5%.
The corresponding values for `CCC/C(=C(/C#N)C(N)=O)c1ccccc1` are 11.1%, 15.3% and 6.7%.
As for `CN(C)c1ccc(/C=C(\C#N)C(=O)O)cc1`, the inhibition came out at 13.3% at Prothrombin [4], 46.5% in the assay on West Nile virus and 38.7% in the assay with Dengue virus [5].
In the same order, the values of `CN(C)c1ccc(CC(C#N)C(N)=O)cc1` (stereo unspecified) are “inactive”, 16.2% and 7.1%.
In the same order, the values of `N#C/C(=C\c1ccc(C(=O)O)cc1)C(N)=O` are 13.2%, 23.8% and 17.1%.
The corresponding values for `N#C/C(=C\c1ccc(C(=O)O)cc1)C(=O)NC1CC1` are 15.9%, 31% and 20%.
Turning to `N#Cc1n[nH]nc1-c1ccccc1`, the inhibition result on Prothrombin [4] and with Dengue virus [5] was “inactive” throughout. In the assay with West Nile virus, this compound had an inhibition of 11.2%.
As for `CN1CCN(c2c(F)c(F)c(/C=C(\C#N)C(N)=O)c(F)c2F)CC1`, the figures for the inhibition at Prothrombin [4], in the assay on West Nile virus and in the assay with Dengue virus [5] were 28.5%, 31.9% and 19.2%, respectively.
The corresponding values for `COc1cc(/C=C(\C#N)C(N)=O)ccc1O` are 17.4%, 42.9% and 43.2%.
The corresponding values for `N#C/C(=C\c1ccc(C#N)cc1)C(N)=O` are 10.6%, 20% and 13.3%.
The corresponding values for `N#C/C(=C\c1ccc(CO)cc1)C(N)=O` are 8.7%, 21.7% and 22.1%.
Regarding `N#C/C(=C\c1ccc(O)cc1)C(=O)NCC1CCCO1` (stereo unspecified), the inhibition against Prothrombin [4] was 16.8%; in the assay with West Nile virus, 44.4%; in the assay with Dengue virus [5], 46.4%.
As to `CN(C)c1ccc(/C=C/CC(C#N)C(=O)NC2CC2)cc1` (stereo unspecified), the inhibition is 6.7% against Prothrombin [4], 37% in the assay on West Nile virus and 9% with Dengue virus [5].
For the compound `N#C/C(=C\c1ccc(N2CCOCC2)cc1)C(N)=O`, the inhibition at Prothrombin [4] was 19.2%; in the assay with West Nile virus it was 35.3%; in the assay with Dengue virus [5], 28.2%.
In the same order, the values of `COc1cc(CC(C#N)C(N)=O)cc(OC)c1OC` (stereo unspecified) are “inactive”, “inactive” and “inactive”.
Take `CN(C)c1ccc(/C=C(\C#N)C(=O)NCC2CCCO2)cc1` (stereo unspecified): the inhibition was determined as 19.8% on Prothrombin [4], 28.1% in the assay with West Nile virus and 23.3% with Dengue virus [5].
For the compound `N#C/C(=C\c1ccc(Br)cc1)C(=O)NC1CC1`, the inhibition entry on Prothrombin [4] was “inactive”. Moreover, the inhibition with West Nile virus was 22.6%; in the assay on Dengue virus [5] it was 10.9%.
In the same order, the values of `CN(C)c1ccc(/C=C/C=C(\C#N)C(=O)NC2CC2)cc1` are 16.2%, 17.1% and 10.3%.
Regarding `Cc1ccc(/C=C(\C#N)C(N)=O)cc1`, the inhibition entry at Prothrombin [4] is “inactive”. Also, the results for the inhibition in the assay on West Nile virus and with Dengue virus [5] were 22.8% and 32.2%, respectively.
Regarding `N#C/C(=C\c1ccc(N2CCCCC2)cc1)C(N)=O`, the values for the inhibition on Prothrombin [4], with West Nile virus and with Dengue virus [5] were 20%, 24.2% and 14%, respectively.
Turning to `N#C/C(=C\c1ccc(Br)cc1)C(N)=O`, the inhibition against Prothrombin [4] is 13.6%; in the assay on West Nile virus it was 15.9%; in the assay on Dengue virus [5], 11.6%.

For the origin of these results see ChEMBL document CHEMBL1926521, “Arylcyanoacrylamides as inhibitors of the Dengue and West Nile virus proteases” (Bioorg Med Chem, 2011).
